Reference: ChEMBL document CHEMBL1122142, “Synthesis and antiinflammatory activity of hexahydrothiopyrano[4,3-c]pyrazoles and related analogues” (J Med Chem, 1982)

Columns and labels:
Mus musculus [1] = test: Inhibition of Mouse active Arthus (MAA) reaction activity was determined for an ip dose of 150 mg/kg in mouse; 21-30%; assay type: functional; settings: route intraperitoneal
Cavia porcellus [2] = test: Tested in delayed hypersensitivity skin reaction (DHSR) after subcutaneous administration, activity reported as percent inhibition of erythema/induration of lesion; 4/6; assay type: functional
Summary of the method: (§1)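 Male Hartley guinea pigs were sensitized with Mycobacterium tuberculosis in Freund's incomplete adjuvant, injected into each hind footpad and subcutaneously at the neck. After 3 weeks, 1.2 μg PPD was given intradermally. Compound in sesame oil was given sc, 3 animals per group, 30 min before and 5 h after PPD; screening dose 50 mg/kg.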

Mus musculus [3] = test: Inhibition of Mouse Active Arthus reaction following 150 mg/Kg i.p.; 41-60% inhibition.; assay type: functional; settings: Mus musculus, ip
Cavia porcellus [4] = test: Tested in delayed hypersensitivity skin reaction (DHSR) after subcutaneous administration, activity reported as percent inhibition of erythema/induration of lesion; 4/0; assay type: functional; summary of the method: as §1
Mus musculus [5] = test: Carrageenan-induced edema was determined value for oral administration; assay type: functional; settings: read-out: ID50 (the source's name)
Summary of the method: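 Adult male Sprague-Dawley (CD) rats, 160–200 g. Single dose in 1% CMC given 2 h before footpad injection of 0.05 mL 1% carrageenin in pyrogen-free saline. Paws removed and weighed at 3 h, with the contralateral paw as control. ID50 is the dose giving 50% edema inhibition.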

Rattus norvegicus [6] = test: Adjuvant-induced arthritis was determined for a dose of 75 mg/kg intraperitoneal administration; settings: ip
[7] = Acute toxicity as LD50 value was determined in mice administered orally; assay type: organism-based; settings: mouse, in vivo, po
Mus musculus [8] = test: Mouse active Arthus (MAA) reaction activity was determined for an oral dose of 300 mg/kg administration in mouse; 21-30%; assay type: functional
[9] = The acute toxicity as LD50 value was determined in mice for intraperitoneally administration; assay type: organism-based; settings: mouse, in vivo, ip
Rattus norvegicus [10] = test: Carrageenan-induced edema was determined after intraperitoneal administration; settings: ip, read-out: ID50 (the source's name)
Mus musculus [11] = test: The compound was evaluated for the mouse active Arthus (MAA) reaction activity expressed as inhibitory dose after ip administration; assay type: functional; settings: read-out: ID50 (the source's name)
Summary of the method: (§2)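 CD-1 mice were sensitized ip with a 1:1 Freund's complete adjuvant emulsion containing BSA in saline, 5 weeks before challenge. Compound was suspended in 1% Na CMC in pyrogen-free saline and given as one ip or oral dose 1 h before skin challenge with BSA. Screening doses were 150 mg/kg ip and 300 mg/kg po, with some at 75 or 50 mg/kg ip. Lesions were excised 3.5 h after challenge and weighed against controls.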

Rattus norvegicus [12] = test: Adjuvant-induced arthritis was determined for a dose of 150 mg/kg administered orally; settings: po
Rattus norvegicus [13] = test: Carrageenan-induced edema was determined after oral administration of a dose of; settings: read-out: ID50 (the source's name)
Rattus norvegicus [14] = test: Adjuvant-induced arthritis was determined for a dose of 150 mg/kg administered intraperitoneally; settings: ip
Rattus norvegicus [15] = test: Adjuvant-induced arthritis was determined for a dose of 75 mg/kg oral administration
[16] = Acute toxicity as LD50 value was determined in mice administered intraperitoneally; assay type: organism-based; settings: mouse, in vivo, ip
[17] = Therapeutic ratio was determined for intraperitoneal administration; assay type: ADME; settings: ip; read-out: TR
Cavia porcellus [18] = test: Delayed hypersensitivity skin reaction (DHSR) activity was determined after a dose of 50 mg/kg; 6/15
Mus musculus [19] = test: The compound was evaluated for the mouse active Arthus (MAA) reaction activity expressed as inhibitory dose after oral administration; assay type: functional; settings: read-out: ID50 (the source's name); summary of the method: as §2
Cavia porcellus [20] = test: Tested in delayed hypersensitivity skin reaction (DHSR) after subcutaneous administration, activity reported as percent inhibition of erythema/induration of lesion; 14/11; assay type: functional
Mus musculus [21] = test: Inhibition of Mouse active Arthus (MAA) reaction activity was determined for peroral dose of 300 mg/kg in mouse; assay type: functional; settings: route oral
[22] = Therapeutic ratio was determined for peroral administration; settings: po; read-out: TR
Cavia porcellus [23] = test: Tested in delayed hypersensitivity skin reaction (DHSR) after subcutaneous administration, activity reported as percent inhibition of erythema/induration of lesion; 12/45; assay type: functional
Cavia porcellus [24] = test: Tested in delayed hypersensitivity skin reaction (DHSR) after subcutaneous administration, activity reported as percent inhibition of erythema/induration of lesion; 16/52; assay type: functional
Mus musculus [25] = test: Inhibition of Mouse active Arthus (MAA) reaction activity was determined for peroral dose of 300 mg/kg in mouse; 31-40%; assay type: functional; settings: route oral
Mus musculus [26] = test: Mouse active Arthus (MAA) reaction activity was determined for an ip dose of 150 mg/kg in mouse; assay type: functional; settings: route intraperitoneal
Cavia porcellus [27] = test: Tested in delayed hypersensitivity skin reaction (DHSR) after subcutaneous administration, activity reported as percent inhibition of erythema/induration of lesion; 14/42; assay type: functional
Mus musculus [28] = species: Mus musculus; test: The compound was evaluated for the mouse active Arthus (MAA) reaction activity expressed as inhibitory dose.; assay type: functional; settings: read-out: ID50 (the source's name); summary of the method: as §2
Mus musculus [29] = test: The compound was evaluated for the mouse active Arthus (MAA) reaction activity for an ip screening dose of 75 mg/kg in mouse; 31-40%; assay type: functional; settings: route intraperitoneal; summary of the method: as §2
Cavia porcellus [30] = test: Tested in delayed hypersensitivity skin reaction (DHSR) after subcutaneous administration, activity reported as percent inhibition of erythema/induration of lesion; 10/8; assay type: functional
Mus musculus [31] = test: Mouse active Arthus (MAA) reaction activity was determined for an ip dose of 150 mg/kg in mouse; 31-40%; assay type: functional; settings: route intraperitoneal
Cavia porcellus [32] = test: Tested in delayed hypersensitivity skin reaction (DHSR) after subcutaneous administration, activity reported as percent inhibition of erythema/induration of lesion; 1/20; assay type: functional
Cavia porcellus [33] = test: Tested in delayed hypersensitivity skin reaction (DHSR) after subcutaneous administration, activity reported as percent inhibition of erythema/induration of lesion; 7/6; assay type: functional; summary of the method: as §1
Mus musculus [34] = test: The compound was evaluated for the mouse active Arthus (MAA) reaction activity for peroral dose of 300 mg/kg in mouse; 31-40%; assay type: functional; settings: route oral; summary of the method: as §2
Mus musculus [35] = test: The compound was evaluated for the mouse active Arthus (MAA) reaction activity for an ip dose of 150 mg/kg in mouse; assay type: functional; settings: route intraperitoneal; summary of the method: as §2
Cavia porcellus [36] = test: Tested in delayed hypersensitivity skin reaction (DHSR) after subcutaneous administration, activity reported as percent inhibition of erythema/induration of lesion; 24/32; assay type: functional; summary of the method: as §1

OCCN1N=C2/C(=C/c3ccccc3)CSCC2C1c1ccccc1 (stereo not drawn)
inhibition in vivo at 150 mg/kg (Mus musculus [1]): 21%
Activity (Cavia porcellus [2]): 4

CN1N=C2/C(=C/c3cccc(C(F)(F)F)c3)CS(=O)(=O)CC2C1c1cccc(C(F)(F)F)c1 (stereo not drawn)
inhibition in vivo at 150 mg/kg (Mus musculus [3]): 41%
Activity (Cavia porcellus [4]): 4

COc1ccc2cc([C@H](C)C(=O)O)ccc2c1 [NAPROXEN]
ED50 (Mus musculus [5]): 411 mg/kg

CC(=O)N1N=C2/C(=C/c3cccc(C(F)(F)F)c3)CS(=O)(=O)CC2C1c1cccc(C(F)(F)F)c1 (stereo not drawn)
inhibition in vivo at 75 mg/kg (Rattus norvegicus [6]): 22%
LD50 [7]: > 7200 mg/kg
inhibition in vivo at 300 mg/kg (Mus musculus [8]): 21%
LD50 [9]: > 4000 mg/kg
ED50 (Rattus norvegicus [10]): > 150 mg/kg
ED50 (Mus musculus [11]): 112 mg/kg
inhibition in vivo at 150 mg/kg (Mus musculus [3]): 41%
inhibition in vivo at 150 mg/kg (Rattus norvegicus [12]): 7%
ED50 (Rattus norvegicus [13]): > 200 mg/kg
inhibition in vivo at 150 mg/kg (Rattus norvegicus [14]): 31%
inhibition in vivo at 75 mg/kg (Rattus norvegicus [15]): 0%
LD50 [16]: > 3200 mg/kg
selectivity ratio [17]: 24
Activity (Cavia porcellus [18]): 6
ED50 (Mus musculus [19]): > 600 mg/kg

Cc1ccc(/C=C2\CS(=O)(=O)CC3C2=NN(CC(F)(F)F)C3c2ccc(C)cc2)cc1 (stereo not drawn)
Activity (Cavia porcellus [20]): 14
inhibition in vivo at 150 mg/kg (Mus musculus [3]): 41%
inhibition in vivo at 300 mg/kg (Mus musculus [21]): < 20%

COc1ccc2c(c1)c(CC(=O)O)c(C)n2C(=O)c1ccc(Cl)cc1 [INDOMETHACIN]
selectivity ratio [22]: 0.04
ED50 (Mus musculus [5]): 517 mg/kg

CCCN1N=C2/C(=C/c3ccc(OC)cc3)CSCC2C1c1ccc(OC)cc1 (stereo not drawn)
inhibition in vivo at 150 mg/kg (Mus musculus [3]): 41%
Activity (Cavia porcellus [23]): 12
inhibition in vivo at 300 mg/kg (Mus musculus [21]): < 20%

Cc1ccc(/C=C2\CSCC3C2=NN(CCCN2CCN(C)CC2)C3c2ccc(C)cc2)cc1.O=C(O)/C=C\C(=O)O (stereo not drawn)
ED50 (Mus musculus [11]): 58 mg/kg
inhibition in vivo at 150 mg/kg (Mus musculus [3]): 41%
Activity (Cavia porcellus [24]): 16
inhibition in vivo at 300 mg/kg (Mus musculus [25]): 31%

C#CCN1N=C2/C(=C/c3ccccc3)CS(=O)(=O)CC2C1c1ccccc1 (stereo not drawn)
Activity (Cavia porcellus [4]): 4
inhibition in vivo at 150 mg/kg (Mus musculus [26]): < 20%

Cc1ccccc1/C=C1\CS(=O)(=O)CC2C1=NN(CCCN1CCN(C)CC1)C2c1ccccc1C.O=C(O)/C=C\C(=O)O (stereo not drawn)
Activity (Cavia porcellus [27]): 14
LD50 [16]: 130 mg/kg
selectivity ratio [17]: < 3.5
ED50 (Mus musculus [28]): < 37.5 mg/kg
inhibition in vivo at 150 mg/kg (Mus musculus [26]): > 60%

COc1ccc(/C=C2\CS(=O)(=O)CC3C2=NN(CCCN2CCN(C)CC2)C3c2ccc(OC)cc2)cc1 (stereo not drawn)
inhibition in vivo at 75 mg/kg (Mus musculus [29]): 31%
Activity (Cavia porcellus [30]): 10

COc1cc2c(c(OC)c1OC)-c1ccc(OC)c(=O)cc1[C@@H](NC(C)=O)CC2 [COLCHICINE]
LD50 [7]: 13.5 mg/kg
selectivity ratio [22]: 1
LD50 [16]: 3.5 mg/kg
selectivity ratio [17]: 1.5
ED50 (Mus musculus [5]): 13.2 mg/kg

O=C(c1ccc(Cl)cc1)N1N=C2/C(=C/c3ccccc3)CS(=O)(=O)CC2C1c1ccccc1 (stereo not drawn)
inhibition in vivo at 150 mg/kg (Mus musculus [31]): 31%
Activity (Cavia porcellus [32]): 1

CN1CCN(CCCN2N=C3/C(=C/c4ccccc4)CS(=O)(=O)CC3C2c2ccccc2)CC1.O=C(O)/C=C\C(=O)O (stereo not drawn)
Activity (Cavia porcellus [33]): 7
inhibition in vivo at 300 mg/kg (Mus musculus [34]): 31%
inhibition in vivo at 150 mg/kg (Mus musculus [35]): > 60%

CCCN1N=C2/C(=C/c3ccc(Cl)cc3)CS(=O)(=O)CC2C1c1ccc(Cl)cc1 (stereo not drawn)
inhibition in vivo at 150 mg/kg (Mus musculus [3]): 41%
Activity (Cavia porcellus [36]): 24
